Experiment: Cmax in C57BL/6 mouse plasma at 23.4 mg/kg, po administered as single dose measured 24 hrs by UPLC-MS/MS analysis
Type: ADME, organism-based
Parameters: dose 23.4 mg/kg, route oral
Procedure, shortened: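 15 animals dosed, 3 killed at each of 1, 2, 4, 6 and 24 h. Plasma and brain homogenate (ammonium formate, acidified organic extraction) assayed by UPLC-MS/MS, brain ng/g taken as ng/mL. Noncompartmental parameters exclude values above/below quantification limit or undetected. Kp = AUClast brain/plasma.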

CN(CC(=O)O)[C@H](CC#N)Cc1ccc(OCc2ccc(Cl)c(Cl)c2)cc1
Cmax: 16800 ng/mL

Source: ChEMBL document CHEMBL4229446, “Development of Novel Monoamine Oxidase-B (MAO-B) Inhibitors with Reduced Blood-Brain Barrier Permeability for the Potential Management of Noncentral Nervous System (CNS) Diseases” (J Med Chem, 2018)
